Screening data (PubChem BioAssay)
Many of the other results were omitted from the sample, so hits are more common in it than they were.
ABCB1 block = blocks JC-1 efflux by human ABCB1 transporter; P08183; CCRF-Adr cells, flow cytometry; inhibition, % at 6.6 µM; 190,000 compounds, 0.067% hits; in the data active means inhibition above about 40%;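 further: 0% = vehicle and 100% = reference inhibitor; higher value means more JC-1 retained so stronger ABCB1 efflux block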
Avidin bead fluor = avidin bead compound fluorescence profile; Avidin beads, compound fluorescence 488/530 nm, flow cytometry; active compounds read high; 220,000 compounds, 0.38% hits; AID 1775; fluorescence (KMESF) at 10 µM; in the data active means fluorescence above about 47
PKD1 kinase inh = inhibitors of human PKD1 kinase; PKD1 kinase fluorescence polarization assay; 200,000 compounds, 0.056% hits; inhibition, % (test concentration not listed); AID 797; Q15139
GSH bead fluor = compound fluoresces at 488/530 nm on GSH beads. GSH beads flow cytometry, compound fluorescence 488/530 nm; active compounds read high. fluorescence (KMESF) at 10 µM. 190,000 compounds, 0.25% hits; in the data active means fluorescence above about 89;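 further: glutathione beads carrying GST-tagged Bcl family fusion proteins plus one bare bead set; values are compound well signal with DMSO vehicle wells as background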
ABCG2 inh = human ABCG2 inhibition, ABCB1 as counter-screen | IgMXP3 cells, JC-1 efflux, flow cytometry | inhibition, % at 6.6 µM | 190,000 compounds, 0.1% hits;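 active means inhibition above 80%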;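 further: 0% = DMSO and 100% = nicardipine control wells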
Target sequence (Q9UNQ0 whole entry, looked up): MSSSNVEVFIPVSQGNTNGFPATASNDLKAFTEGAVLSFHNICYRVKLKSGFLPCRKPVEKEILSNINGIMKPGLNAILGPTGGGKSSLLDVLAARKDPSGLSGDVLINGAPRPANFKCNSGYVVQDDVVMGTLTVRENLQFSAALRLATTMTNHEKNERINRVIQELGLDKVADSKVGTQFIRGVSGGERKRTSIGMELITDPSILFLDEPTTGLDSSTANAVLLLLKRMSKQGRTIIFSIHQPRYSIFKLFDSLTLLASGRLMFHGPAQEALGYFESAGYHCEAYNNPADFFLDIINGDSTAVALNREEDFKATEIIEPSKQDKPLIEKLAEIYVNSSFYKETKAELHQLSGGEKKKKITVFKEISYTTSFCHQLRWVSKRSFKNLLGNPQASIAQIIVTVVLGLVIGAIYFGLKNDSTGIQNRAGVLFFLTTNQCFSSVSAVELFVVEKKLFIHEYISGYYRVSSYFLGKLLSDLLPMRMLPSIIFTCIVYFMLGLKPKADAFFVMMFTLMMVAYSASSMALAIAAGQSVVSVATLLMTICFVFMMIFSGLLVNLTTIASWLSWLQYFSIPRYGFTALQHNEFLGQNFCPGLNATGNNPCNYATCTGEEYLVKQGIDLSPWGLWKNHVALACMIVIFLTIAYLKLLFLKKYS
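Test system: IgMXP3 cells (ABCG2) mixed with DDAO far-red-labelled CCRF-Adr cells (ABCB1). Reagent: JC-1 transporter substrate. Compound dosing: single test compound dose, 6.6 µM final. Times: 10 min compound exposure, 25 °C. Detection: flow cytometry of retained JC-1 fluorescence. Read-out basis: efflux inhibition in percent versus controls. Controls: nicardipine and DMSO wells.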
Lmaj promast = Leishmania major promastigote growth inhibition. 200,000 compounds, 9% hits. Leishmania major promastigotes, resazurin fluorescence viability. AID 1063. inhibition, % at 10 µM;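 further: promastigotes grown with compound for 44 hours at 28 °C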
* hit, by the source's call; . = not tested or not shown. Unless noted, no stated cut-off is given here; in the data, active means inhibition above about 50%; inactive means the rest.

SMILES	ABCB1 block	Avidin bead fluor	PKD1 kinase inh	GSH bead fluor	ABCG2 inh	Lmaj promast
COc1ccc(NS(=O)(=O)c2cc(NC(=O)c3cnccn3)ccc2N2CCCC2)cc1	0	1	-10	5	-1	93*
O=C(c1ccc2c(c1)OCO2)[C@@H]1[C@@H]2C(=O)N(C3CCCCC3)C(=O)[C@@H]2C2c3ccccc3C=CN21 (some centres undefined)	1	6	-6	53	5	20
COc1ccc(Cl)cc1N(CC(=O)Nc1ccc2c(c1)OCO2)S(C)(=O)=O	0	11	2	9	5	13
COc1cc(C(=O)NCCNC(=O)C2CCCNC2=O)cc(OC)c1OC (centres undefined)	.	5	.	.	.	.
O=C(/C=C/c1ccco1)c1ccc(NC(=O)C23CC4CC(CC(C4)C2)C3)cc1	0	10	-6	17	-2	59*
CC1=CC(C)(C)Nc2ccc(OC(=O)C(Cc3ccccc3)N3C(=O)c4ccccc4C3=O)cc21 (centres undefined)	2	23	-1	26	21	99*
COc1ccc(O)c(CN2CCN(C/C=C/c3ccccc3)CC2)c1	1	8	-4	24	3	85*
Cc1c(C2=CCN(S(=O)(=O)c3ccc(Br)cc3)CC2)c2ccccc2n1C	0	13	-5	22	-1	64*
Cc1ccccc1C(=O)OCc1cnc(Cl)s1	1	9	1	15	2	2
O=C(Cc1ccccc1)Nc1ccccc1C(=O)Nc1ccccc1	1	13	-5	5	17	65*
CC(C)(C)c1ccc(NC(=O)COC(=O)C2(C)CC2(Cl)Cl)cc1 (centres undefined)	0	10	6	12	26	10
Cc1ccc(Cl)c(OCCCCN(C)Cc2ccccc2)c1	0	8	8	23	0	91*
COc1ccc(CCN(C)Cc2ccc(OC)c(OCc3ccccc3)c2)cc1OC	2	50*	4	32	19	5
Cc1cccc(C)c1NC(=O)Nc1ccc(S(N)(=O)=O)cc1	.	5	.	.	.	.
Cc1ccc(-n2nc(-c3ccco3)cc2C(=O)O)c(C)c1	0	8	-2	12	2	-8
CCCCC1C(=O)CC[C@H]2[C@@H]1CC(=O)[C@@H]2C/C=C\CCCC(=O)O (some centres undefined)	0	6	-3	19	0	9
COc1cccc(/C=C/C(=O)OCC(=O)Nc2cccc(S(=O)(=O)N3CCOCC3)c2)c1OC	1	26	-5	61	3	-5
CCOC(=O)C1(CC2CCCCO2)CCN(S(=O)(=O)c2c(C)nn(C)c2C)CC1 (centres undefined)	0	9	-13	22	1	-4
CCCCn1nnc(NC(=O)c2ccc(-c3cccc(Cl)c3)o2)n1	0	31	-5	18	-1	51*
c1ccc(-c2nc(NCc3cccnc3)c3ccccc3n2)cc1	1	9	-4	9	7	80*
CCOC(=O)c1cnc2c(-c3ccc(Cl)cc3)cnn2c1C	-2	10	2	17	-4	4
OCCN=c1cc(-c2ccccc2)oc2ccc(Cl)cc12	0	19	-4	21	0	84*
CCN1CCN(c2cc(C)c3cc(NC(=S)N4CCN(c5ccccc5F)CC4)ccc3n2)CC1	1	11	0	18	7	99*
COc1c(S(=O)(=O)NCCN2CCOCC2)ccc(Cl)c1Cl	1	9	0	50	3	67*
COc1cccc(-c2nnc(NC(=O)C3CCCCC3)o2)c1	2	6	2	17	10	66*
SMILES	ABCB1 block	Avidin bead fluor	PKD1 kinase inh	GSH bead fluor	ABCG2 inh	Lmaj promast
O=S(=O)(c1ccc(Cl)cc1)N1CCCC1c1nc(-c2ccc(Cl)cc2)no1 (centres undefined)	0	5	0	8	3	-2
Cc1ccccc1N1C(=O)C(Oc2ccc(Cl)cc2)C1CNCCCOC(C)C (centres undefined)	22	11	-4	4	16	93*
CN(C)c1ccc(C(CNS(=O)(=O)c2ccc(F)cc2)c2c[nH]c3ccccc23)cc1 (centres undefined)	0	17	-15	12	-1	79*
COc1ccc(-c2nc(-c3ccccc3)c(-c3cccs3)[nH]2)cc1OC	-3	7	-7	39	-5	66*
O=C(Nc1ccc2c(c1)OCCO2)c1cncc(Br)c1	0	8	-4	11	0	-3
O=C(CSCc1c(Cl)cccc1Cl)Nc1ccccc1C(=O)N1CCOCC1	2	13	2	23	5	52*
CCOC(=O)CSc1nc2ccccc2c(=O)n1C	1	31	-7	26	26	-5
CCOc1ccc(NC(=O)COC(=O)C23CC4CC(CC(C4)C2)C3)c([N+](=O)[O-])c1	5	2	-7	9	36	-2
CCn1c(/C=C/Nc2ccccc2)[n+](CC)c2cc(Cl)c(Cl)cc21	0	3	0	4	3	100*
C/C(=N\NC(=O)CNc1cccc(C)c1)c1ccc(Br)s1	0	6	-9	4	-1	57*
O=C(/C=C/c1ccc([N+](=O)[O-])s1)N1CCCCC1	0	11	-4	26	11	98*
COc1ccc(/C=N/n2cc(-c3ccccc3)nc2N)cc1	0	5	-11	20	4	3
O=C(CN1CCN(Cc2ccccc2)CC1)Nc1cccc(C(F)(F)F)c1	0	15	2	14	-2	65*
Cc1ncc(C[n+]2csc(CCOC(=O)C34CC5CC(CC(C5)C3)C4)c2C)c(N)n1	0	14	-1	13	1	-5
O=C(NCC(=O)N(c1cccnc1)C(C(=O)NC1CCCC1)c1ccc(F)cc1)c1ccco1 (centres undefined)	0	13	2	23	1	-4
Cc1ccc(C(C#N)c2ccc(C(=O)c3ccc(F)cc3)cc2)cc1 (centres undefined)	0	23	-5	15	-1	54*
C/C(=N\NC(=O)c1cc(-c2cccs2)nc2ccccc12)c1ccccn1	4	11	5	12	11	100*
COc1ccccc1-n1c(C)nnc1SCC(=O)Nc1cccc(C(C)=O)c1	1	35	-3	14	4	-2
Cc1ccc(Cn2c(CN(C)Cc3ccccc3)nc3c2c(=O)n(C)c(=O)n3C)cc1	2	10	-5	46	16	73*
Cc1nc2ccccc2n1C1CCN(C(=O)Nc2ccccc2)CC1	1	5	3	17	3	-5
CCOc1c(OC(C)=O)ccc(/C=C2\N=C(SCC)SC2=O)c1[N+](=O)[O-]	0	78*	4	27	4	-4
CCCOC(=O)c1cc(-c2ccc(/C=C3/C(=O)N(C)C(=O)C(C#N)=C3C)o2)ccc1Cl	.	.	-1	.	.	4
CCOc1ccc(S(=O)(=O)NNC(=S)Nc2ccc(Br)cc2)cc1	-3	10	0	8	-15	62*
OCCNc1nc(-c2cccnc2)nc2ccccc12	0	10	-7	10	6	10
